Screening data: PubChem, Johns Hopkins Ion Channel Center
An excerpt weighted towards active compounds, which were near 2.3% of everything screened.
TRPC6 activator = mouse TRPC6 channel activators, primary screen, cell-based, HEK293, membrane potential dye | B-score at 10 µM | Short transient receptor potential channel 6 (Mus musculus), Q61143 | 310,000 tested, 0.13% active | HEK293-TRPC6 membrane potential dye fluorescence; hits give high values;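 active = B-score of the integrated fluorescence ratio above library mean plus 3 SD, and starting fluorescence ratio within library mean plus 5 SD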;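 note: higher score means more depolarization so channel activation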
TRPC4 PAM = positive allosteric modulators of TRPC4, primary screen, cell-based, mouse TRPC4beta, HEK293 mu-opioid, Fluo-4 calcium; Short transient receptor potential channel 4 (Mus musculus), Q9QUQ5; DAMGO EC20, Fluo-4 Ca2+ flux; hits give high values; B-score at 10 µM; 310,000 tested, 0.42% active;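 active = B-score of calcium response area above 5 SD of library B-scores, with initial fluorescence ratio within 5 SD of library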
Target sequence (Q9QUQ5 whole entry, looked up): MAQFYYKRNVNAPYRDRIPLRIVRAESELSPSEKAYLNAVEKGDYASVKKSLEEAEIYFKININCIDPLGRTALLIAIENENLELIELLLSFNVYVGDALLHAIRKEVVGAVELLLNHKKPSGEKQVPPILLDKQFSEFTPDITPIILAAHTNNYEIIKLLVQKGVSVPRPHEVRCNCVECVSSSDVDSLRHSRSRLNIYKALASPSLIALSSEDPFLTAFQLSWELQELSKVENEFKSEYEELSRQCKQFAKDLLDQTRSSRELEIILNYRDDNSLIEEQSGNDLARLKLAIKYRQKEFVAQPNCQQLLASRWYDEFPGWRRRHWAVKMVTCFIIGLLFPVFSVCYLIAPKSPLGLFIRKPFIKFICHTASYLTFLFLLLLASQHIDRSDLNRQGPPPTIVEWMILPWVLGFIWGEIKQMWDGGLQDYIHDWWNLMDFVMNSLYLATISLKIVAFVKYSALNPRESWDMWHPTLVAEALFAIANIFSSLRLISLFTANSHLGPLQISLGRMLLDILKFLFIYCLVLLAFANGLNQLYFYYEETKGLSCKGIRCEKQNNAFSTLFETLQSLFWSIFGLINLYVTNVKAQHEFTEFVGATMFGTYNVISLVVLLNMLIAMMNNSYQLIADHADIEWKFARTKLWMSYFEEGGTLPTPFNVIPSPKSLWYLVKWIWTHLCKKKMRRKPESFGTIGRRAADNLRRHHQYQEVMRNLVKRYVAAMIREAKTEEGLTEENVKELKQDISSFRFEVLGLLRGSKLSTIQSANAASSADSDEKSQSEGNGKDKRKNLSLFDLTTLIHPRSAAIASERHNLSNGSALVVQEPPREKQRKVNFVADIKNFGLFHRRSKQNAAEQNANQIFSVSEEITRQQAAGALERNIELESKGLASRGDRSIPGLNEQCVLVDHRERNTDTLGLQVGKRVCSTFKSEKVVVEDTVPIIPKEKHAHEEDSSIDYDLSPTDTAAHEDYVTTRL
TRPC4 block = inhibitors of mouse TRPC4 channel, primary screen, Fluo4 calcium, HEK293 TRPC4beta/mu-opioid cells; DAMGO-evoked Fluo4 calcium flux; hits give low values; B-score at 10 µM; 300,000 tested, 0.39% active; AID 2247, 2010;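 active = B-score over 3 SD under the library average, no early fluorescence shift, positive overall ratio signal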
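Assay system: HEK293 cells with stable TRPC4beta plus mu-opioid receptor expression. Dosing: single dose. Measured by: Fluo4 Ca2+ flux fluorescence. Also added: DAMGO in two steps, submaximal then maximal. Read-out: B score from integrated Fluo4 fluorescence ratio.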
TRPC6 inhibitor = mouse TRPC6 channel inhibitors, primary screen, cell-based, HEK293, membrane potential dye. AID 2553, 2010. 310,000 tested, 1.1% active. B-score at 10 µM. ACh-evoked depolarization; hits give low values. Short transient receptor potential channel 6 (Mus musculus), Q61143;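 active = B-score under library mean minus 3 SD, initial fluorescence not abnormally high, positive integrated signal ratio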;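 note: B-score derived from integrated fluorescence ratio over the kinetic read; more negative B-score means stronger inhibition of depolarization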
TRPC4 act = activators of mouse TRPC4 channel, primary screen, Fluo4 calcium, HEK293 TRPC4beta/mu-opioid cells; Fluo4 calcium fluorescence; hits give high values; 310,000 tested, 0.49% active; B-score at 10 µM; AID 2237, 2010;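 active = B-score above 5 SD of library B-scores, and initial fluorescence ratio not above library mean plus 5 SD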;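 note: positive B-score marks a calcium rise read as TRPC4 activation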
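System: HEK293 cells stably co-expressing mouse TRPC4beta and mu-opioid receptor; Schedule: Fluo4 dye loading 45 min at room temperature, 110 s recording; Detection: Fluo4 fluorescence, kinetic; Evaluation: B-scored integrated calcium fluorescence ratio; Controls: buffer (low) and maximal DAMGO (high).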
Each line names hits and unclear results; the compound was inactive in the other large screens.

CCCN(CCC)CCCNC(=O)C1CCC(CNS(=O)(=O)c2cccc3nsnc23)CC1 (configuration not stated)	TRPC4 act 103
CSCCC(=O)N1CCC(n2nccc2NC(=O)CCCc2ccccc2)CC1	none
O=C(NCCNC(=O)c1cccc(O)c1)c1cccc(O)c1	none
COc1cc(OC)c(OC)cc1CN(C)CCc1ccccn1	TRPC4 act 64
c1csc(CNc2nc(-c3cccs3)nc3ccccc23)c1	TRPC4 block -6
O=C(COC(=O)CSc1ccc(F)cc1)NNC(=O)c1ccc([N+](=O)[O-])cc1	none
Cc1cc2oc(C(=O)N(Cc3ccco3)C3CCS(=O)(=O)C3)cc(=O)c2cc1Cl (configuration not stated)	TRPC4 PAM 82
COc1ccc(OC2CCN(S(=O)(=O)c3ccccc3)CC2)cc1	TRPC4 PAM 13
CCCCCCc1c(O)nc(SCC(=O)O)[nH]c1=O	none
Cc1cccc(N2CCN(Cc3ccoc3)CC2)c1C	TRPC4 block -5
Cc1c(CCOC(=O)CC23CC4CC(CC(C4)C2)C3)sc[n+]1CC(=O)c1ccccc1	TRPC4 block -5
Cc1[nH]n2c(=O)c3c(nc2c1-c1ccccc1)CCC3	TRPC4 block -6
COc1cccc(NC(=S)N2CCN(C)CC2)c1	none
CN1CCN(CCCNC(=O)c2cc3c(-c4ccc(Cl)cc4)nn(C)c3s2)CC1	TRPC4 PAM 11
CSc1ccc2nnc(-c3cccc(F)c3)n2n1	TRPC4 PAM 21
COc1cccc(CNCc2ccccn2)c1OC	TRPC4 block -6, TRPC4 act 63
CC1=C(C(=O)Nc2cc(C(=O)NCCC(C)C)ccc2C)SCCO1	none
CN1C(=O)C2(Nc3ccccc3-c3nc4ccccc4n32)c2ccccc21 (configuration not stated)	TRPC4 block -6
c1cncc(-c2nc(NCC3CCCO3)c3ccccc3n2)c1 (configuration not stated)	none
CCCN1Cc2cccc(C(=O)N3CCN(c4cc(Cl)ccc4C)CC3)c2C1=O	TRPC4 PAM 15
CN(C)CCNc1c2c(nc3nnnn13)CCCC2	TRPC4 act 44
COC(=O)C1CCN(C(=O)COC(=O)CSc2ccc(C(N)=O)cc2[N+](=O)[O-])CC1	none
O=[N+]([O-])c1cccc(-c2nnc(C3CC3)o2)c1	TRPC4 block -6
CC(NCCS(=O)(=O)c1ccc(Cl)cc1)c1cccc(Cl)c1 (configuration not stated)	none
CN(C)C(CNC(=O)c1cc2ccccc2oc1=O)c1ccccc1 (configuration not stated)	TRPC4 block -6, TRPC4 act 87
N#CCCN(C(=O)Nc1ccc(Cl)cc1)c1ccccc1	none
O=C(CCNC(=O)c1ccc(Cl)cc1)Nc1ccccc1N1CCCCC1	TRPC4 block -5
COc1cc2ccccc2cc1C(=O)N(CCN(C)C)c1nc2c(OC)ccc(OC)c2s1	none
Cc1onc(-c2ccccc2Cl)c1NC(=O)NCc1cccs1	none
CN1CCCCC1CCN1c2ccccc2Sc2ccc(S(C)=O)cc21 (configuration not stated)	TRPC6 inhibitor -7.5
CCC(C)Sc1ccc([C@H]2N[C@@](Cc3ccccc3)(C(=O)OC)[C@H]3C(=O)N(CC)C(=O)[C@@H]23)cc1 (some centres not stated)	none
CCCC(c1nnnn1CC1CCCO1)N1CCN(c2nc3ccccc3s2)CC1 (configuration not stated)	none
COCCNc1cc(C)nc2cc(-c3ccc(C)cc3)nn12	none
C/C(=N\Nc1nc(-c2ccccn2)nc2ccccc12)c1ccc(F)cc1	none
O=C(CSCc1cccc(Cl)c1)N1CCN(Cc2ccc3c(c2)OCO3)CC1	TRPC4 block -7
Cc1csc(NC(=O)c2sc3nc(-c4cccs4)ccc3c2N)n1	TRPC4 PAM 10, TRPC4 act 47
COc1cc(CCC(=O)OCC(=O)Nc2ccc(F)cc2F)cc(OC)c1OC	none
S=C(NCCc1ccccc1)NCC(c1ccco1)N1CCCCC1 (configuration not stated)	TRPC4 act 60
CN(CCOc1ccc(Cl)cc1)C(=O)c1cc(-c2ccco2)nc2ccccc12	none
NC(=Nc1ccccc1)Nc1ccccc1	TRPC4 act 134
CCOC(=O)c1cnc2c(C)cccc2c1NCCc1ccc(OC)c(OC)c1	TRPC4 block -6
COc1ccc(CNCCc2ccc([N+](=O)[O-])cc2)c(OC)c1OC	TRPC4 act 81
Cc1cccc(CN2CCCC(C(=O)N3CCc4ccccc4C3)C2)c1 (configuration not stated)	TRPC4 act 70
Fc1ccc2[nH]c3c(NCc4ccccc4)ncnc3c2c1	none
CCOC(=O)N1CCN(C2=Nc3cccc4cccc2c34)CC1	TRPC6 inhibitor -7.4
CCCn1c(Nc2ccccc2C)nc2ccccc21	TRPC4 block -5
COc1ccc(N2CCN(C(=O)c3cccc(NC(=O)c4ccco4)c3)CC2)cc1	none
c1csc(-c2nc(NCC3CCCO3)c3ccccc3n2)c1 (configuration not stated)	TRPC4 block -8
NS(=O)(=O)c1ccc(CCNC(=O)Cc2ccc(Cl)cc2)cc1	none
CN1CCCN(S(=O)(=O)c2cccc(Cl)c2Cl)CC1	none
CCCn1c(=S)[nH]c2cc(C(=O)N3CCN(C4CCCCC4)CC3)ccc2c1=O	none
c1ccc(-c2nc(NCc3cccnc3)c3ccccc3n2)cc1	TRPC4 block -6
Cc1cc([N+](=O)[O-])ccc1NCc1ccccc1	TRPC4 block -7
COc1ccc(/C=N/NC(=O)c2ccoc2C)cc1CN1CCN(c2ccc(F)cc2)CC1	none
O=c1[nH]c(C2CCCN(S(=O)(=O)c3ccccc3)C2)nc2c1nnn2Cc1ccccc1Br (configuration not stated)	TRPC4 PAM 10
CCC(CC)NCc1ccc2c(c1)c1ccccc1n2CC	none
Cn1ccnc1C1CCCCN1C(=O)c1cc(COc2ccc(F)cc2F)on1 (configuration not stated)	none
